Screening results from PubChem.
Compounds with a hit are over-represented: about 1.4% of the library has one in this group of screens.
HIF activator – HIF pathway transcriptional activation; U2OS HRE-luciferase reporter, luminescence; normalized: DMSO 0%, desferrioxamine 100%; activation, % at 7.5 µM (by protocol); actives 0.32% (n = 300,000); AID 1910;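 active means mean activation of at least 10% of the iron chelator positive control signal, with at least half of replicates also reaching 10%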
T cell HTS – T cell immune modulators affecting CD8 T cell-vesicle binding; 2C CD8+ T cell-vesicle binding, flow cytometry; stronger effect = lower value; response (vesicle binding), % at 7 µM; actives 0.068% (n = 330,000);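 active means response, share of CD8 T cells binding vesicles, and their 90th percentile fluorescence all below set limits, cut at about 80% in these data, passing the limit was not always enough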;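 further: values below 100% mean blocked vesicle binding to the CD8+ T cells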
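Read-out – percent CD8+ FL2 mean versus row control · System – murine 2C transgenic CD8+ T lymphocytes · Times – 1.5 h cell–vesicle binding at 37 °C, then 20 min icy labelling · Control set – naked vesicles low, QL9 vesicles with vehicle high · Detection – cytometric PE anti-B7-1 and Alexa647 anti-CD8 signals after 1% paraformaldehyde fixation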
JMJD2C inh – human JMJD2C demethylase inhibition; GST-JMJD2C(1-420) H3K9me3 demethylation, DELFIA europium; inhibition, % at 2.35 µM; actives 0.069% (n = 330,000);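 active means more than half of a compound's replicate wells show inhibition beyond 50%, single wells judged on their own value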;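 further: signal counts dimethyl H3K9 product captured on neutravidin plate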
Target sequence (Q9H3R0 1-420 limits assumed): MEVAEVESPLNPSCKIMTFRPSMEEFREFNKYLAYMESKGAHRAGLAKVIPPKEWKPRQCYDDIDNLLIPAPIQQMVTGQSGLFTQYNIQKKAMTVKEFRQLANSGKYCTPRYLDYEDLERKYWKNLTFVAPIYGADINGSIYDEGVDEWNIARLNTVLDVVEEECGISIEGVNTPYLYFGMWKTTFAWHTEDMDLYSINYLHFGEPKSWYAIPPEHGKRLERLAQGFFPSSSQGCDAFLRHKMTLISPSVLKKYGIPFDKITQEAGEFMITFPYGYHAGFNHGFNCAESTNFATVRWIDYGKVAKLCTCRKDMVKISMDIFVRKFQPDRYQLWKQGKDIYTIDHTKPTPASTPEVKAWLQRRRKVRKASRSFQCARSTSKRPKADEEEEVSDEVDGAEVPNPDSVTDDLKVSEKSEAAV
Mot1-301 SUMO – inhibitors of SUMOylation pathway: yeast Mot1-301 growth rescue; S. cerevisiae Mot1-301 growth rescue, ATP luminescence, 38.5C; percent above DMSO median, 100 means doubled; growth rescue, % at 18.8 µM; actives 1% (n = 320,000); AID 2716;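 active means every valid replicate shows activation above 250% relative to neutral control wells; inactive means the rest, any valid replicate at or below 250%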
Yeast Mot1 SUMO – yeast SUMO pathway inhibition in dose response; shares compounds with Mot1-301 SUMO; S. cerevisiae Mot1-301 galactose growth, ATP luminescence, 24 h; -100 = growth of slx-deleted rescue strain; growth activity, percent, % at 42 µM; 2,300 tested, under 10 active; AID 493004;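 active means Signal drops as the depositor expects, and the fitted half-maximal dose is no more than ten times the top valid tested dose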;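 further: more negative values mean stronger growth rescue toward the control strain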
Of the large screens only hits and unclear results are named; the others gave an inactive call (follow-up assays come after a bar, where shown).

COc1ccc(C)cc1N(CC(=O)NC1CCCC1)C(=O)Cn1nnc(-c2ccc(C)o2)n1	none (no result: T cell HTS, Mot1-301 SUMO)
CCOC(=O)c1cccc(NC(=O)C2CCCN(S(=O)(=O)c3c(C)nn(C)c3C)C2)c1 (centres undefined)	none (no result: HIF activator)
CCN(CC)c1ccc2c(C)c(CN3CCOCC3)c(=O)oc2c1	Mot1-301 SUMO active | Yeast Mot1 SUMO inactive
Cc1c(NC(=O)C(C)OC(=O)COc2ccc(C#N)cc2)c(=O)n(-c2ccccc2)n1C (centres undefined)	none
CCCNC(=O)c1csc2c1CCCCC2	none
Cc1cccc(N2C(=O)/C(=C/c3cccnc3)SC2=S)c1	Mot1-301 SUMO 939 | Yeast Mot1 SUMO inactive
Cc1cccc(NC(=O)CSc2nc3ccc(N4C(=O)c5ccccc5C4=O)cc3s2)c1C	none
Cn1c(=O)c(C(=O)N2CCc3ccccc32)cc2cccnc21	none
COc1ccc(S(=O)(=O)N2CCCC2CNC(=O)C(=O)NCc2ccccn2)cc1 (centres undefined)	Mot1-301 SUMO 440 | Yeast Mot1 SUMO inactive
Cc1ccc(OCCNc2ccc(C(F)(F)F)cc2[N+](=O)[O-])cc1	none
Cc1nc2ccccc2c2ncccc12	Mot1-301 SUMO 613.3 | Yeast Mot1 SUMO inactive
Cc1cc(NC(=O)c2ccc3c(c2)C(=O)N(C(C)(C)C)C3=O)no1	Mot1-301 SUMO 447 | Yeast Mot1 SUMO inactive
CC(=O)Nc1ccc(S(=O)(=O)N(C)CC(=O)Nc2ccc(Br)cc2F)cc1	Mot1-301 SUMO 513.0 | Yeast Mot1 SUMO inactive
Cc1ccc(C(=O)NCCCN2CCOCC2)cc1	Mot1-301 SUMO 410 | Yeast Mot1 SUMO inactive
CCN(CC)S(=O)(=O)c1ccc(N2CCCC2)c(C(=O)OCC(=O)Nc2cc(C)on2)c1	Mot1-301 SUMO 543.7 | Yeast Mot1 SUMO inactive
Cc1cc(C(=O)N/N=C/c2ccc3c(c2)OCO3)c2ccccc2n1	Mot1-301 SUMO 856.0 | Yeast Mot1 SUMO inactive
C[C@@H]1C(=O)O[C@H](C)[C@H]1C[C@@H](O)[C@](C)(O)C1CC[C@@]2(O)C3=CC(=O)[C@@H]4C[C@@H](O)[C@@H](O)C[C@]4(C)C3CC[C@]12C (some centres undefined)	none (no result: HIF activator)
COc1ccc(S(=O)(=O)N2CCc3cc4c(cc3C2C)OCCCO4)cc1 (centres undefined)	Mot1-301 SUMO 600 | Yeast Mot1 SUMO inactive
O=C(NCc1cccs1)C(=O)c1cn(CC(=O)N2CCOCC2)c2ccccc12	none
CN(C)CCNC(=O)c1scc2c1CCCC2	Mot1-301 SUMO 824 | Yeast Mot1 SUMO inactive
Cc1ccc(S(=O)(=O)N2CCN(S(=O)(=O)N3CCC(C)CC3)CC2)c(C)c1	none
CCOC(=O)/C(C#N)=C\c1ccc(CC)s1	Mot1-301 SUMO active | Yeast Mot1 SUMO inactive
CSCCC(NC(=O)COc1ccccc1)C(=O)N(C)Cc1ccc(SC)cc1 (centres undefined)	none (no result: HIF activator)
CCOC(=O)N1CCN(c2nnnn2-c2ccccc2)CC1	Mot1-301 SUMO 366.2 | Yeast Mot1 SUMO inactive
O=C(CSc1nc2ccc(Cl)cc2[nH]1)NCc1ccco1	Mot1-301 SUMO 358 | Yeast Mot1 SUMO inactive
CC(SCC(=O)Nc1ccccc1Br)c1nc2ccccc2c(=O)[nH]1 (centres undefined)	none (no result: HIF activator)
NC1=NS(=O)(=O)NC1c1ccc(F)cc1 (centres undefined)	none
COc1cccc(/C=N/NC(=O)CCn2cnc3ccccc32)c1	Mot1-301 SUMO 479 | Yeast Mot1 SUMO inactive
O=C(COC(=O)C1CCN(c2ccc(C(F)(F)F)cn2)CC1)NCc1ccccc1	none (no result: HIF activator)
COc1cc(NS(=O)(=O)c2cc(C(=O)NCCc3ccccn3)ccc2OC)cc(OC)c1	none (no result: HIF activator)
C=C(C)Cc1c(C)c(C#N)c2[nH]c3ccccc3n2c1=O	Mot1-301 SUMO 690 | Yeast Mot1 SUMO inactive
COc1ccccc1C(=O)Nc1nnc(S(=O)(=O)N2CCCCC2)s1	none
CSc1cccc(N2C(=O)C3CCCN3C2=S)c1 (centres undefined)	Mot1-301 SUMO 802.4 | Yeast Mot1 SUMO inactive
Cc1cccc(NC(=O)CNC(=O)c2sc3ccccc3c2Cl)n1	none
COc1ccc(C(=O)N2CCN(c3nnnn3-c3ccccc3)CC2)cc1OC	none
O=C(COc1ncnc2ccccc12)NCCC1=CCCCC1	none
CCOc1ccc(-c2cccc(NC(=O)c3ccco3)c2)nn1	none
Cn1c(NCc2ccco2)nc2c1c(=O)n(Cc1ccc(Cl)cc1)c(=O)n2C	Mot1-301 SUMO active | Yeast Mot1 SUMO inactive
CCn1cc(CNC(=S)Nc2cccc3ccccc23)cn1	none (no result: Mot1-301 SUMO)
COc1ccc2cc3c(N)nn(C(=O)c4ccc(F)cc4)c3nc2c1	none
O=C(CN1CCN(C(=O)c2ccc(-c3nc4ccccc4s3)o2)CC1)Nc1ccc(F)cc1	none (no result: HIF activator)
COc1ccc(-c2csc(NC(=O)CS(=O)(=O)c3ccc(F)cc3)n2)cc1OC	Mot1-301 SUMO 555 | Yeast Mot1 SUMO inactive
